Rows were chosen to be rich in hits. Some 5.5% of all compounds tested hit in one or more screens of this group.
PLAP act: PLAP enzyme activators, biochemical, luminescence, HTS. Alkaline phosphatase, placental type (Homo sapiens), P05187. AID 696, 2007. purified PLAP enzyme, luminescent substrate read-out; active compounds read high. activation fold at 20 µM. 1.2% of 96,000 active; in the data active means activation fold above about 2
Target sequence (P05187 whole entry, looked up): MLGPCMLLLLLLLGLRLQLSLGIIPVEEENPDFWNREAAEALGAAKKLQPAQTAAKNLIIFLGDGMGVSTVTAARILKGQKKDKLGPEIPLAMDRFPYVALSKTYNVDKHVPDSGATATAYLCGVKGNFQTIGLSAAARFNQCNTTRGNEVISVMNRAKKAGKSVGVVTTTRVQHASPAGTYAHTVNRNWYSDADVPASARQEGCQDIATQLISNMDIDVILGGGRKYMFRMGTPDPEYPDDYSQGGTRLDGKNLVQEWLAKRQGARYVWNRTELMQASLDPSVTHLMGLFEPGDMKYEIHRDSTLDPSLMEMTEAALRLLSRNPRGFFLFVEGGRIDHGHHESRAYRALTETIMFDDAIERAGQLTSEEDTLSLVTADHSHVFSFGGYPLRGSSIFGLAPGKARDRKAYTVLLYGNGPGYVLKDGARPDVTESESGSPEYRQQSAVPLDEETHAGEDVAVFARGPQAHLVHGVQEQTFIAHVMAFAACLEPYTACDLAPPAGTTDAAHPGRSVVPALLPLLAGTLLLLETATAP
HePTP inh: inhibitors of human HePTP phosphatase, primary screen, biochemical, absorbance, leukemia target. recombinant HePTP phosphatase activity, OD absorbance. Tyrosine-protein phosphatase non-receptor type 7 (Homo sapiens), P35236. 0.64% of 110,000 active. inhibition, % at 20 µM; in the data active means inhibition above about 50%;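 further: plate controls were vehicle for no effect and reference inhibitor for full effect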
E coli WT exp: growth inhibitors of wild-type E. coli, primary screen, strain BW25113, expanded library, OD600; OD600 absorbance; 0.15% of 98,000 active; growth inhibition, % at 100 µM;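 active means growth inhibition above about 50% at one test dose, limit read from the data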;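 further: growth measured after 20 h incubation at 37 °C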
PostGolgi yeast: phenotypic screen on post-Golgi transport, primary screen. 0.9% of 98,000 active. inhibition, % at 10 µM. post-Golgi transport phenotypic cell assay. AID 739, 2007;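 further: yeast cells grown in 1536-well plates; yeast grown about 18 h at 30C before absorbance read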
Ecoli tolC: growth inhibitors of E. coli tolC mutant, primary screen, strain BW25113 ΔtolC::kan, 384-well. OD615. growth inhibition, % at 10 µM (by protocol). 2.2% of 65,000 active;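 active means growth inhibition at or above a cutoff equal to the mean over every tested compound plus 3 SD, cut at about 60% in these data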;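 further: growth measured after 20 h incubation at 37 °C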
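Assay system: tolC-deleted E. coli BW25113. Medium: kanamycin-containing LB broth (50 µg/mL). Dosing: 10 µM final, single dose. Timing: bacterial growth with compound for 20 h at 37 °C. Detection: A615 absorbance measurement. Read-out basis: growth inhibition in percent.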
PostGolgi ctrl: growth inhibition of yeast control strain, primary screen, counter-screen for post-Golgi transport modulator project | 5% of 98,000 active | efflux-deficient yeast background strain, growth absorbance A615, 16 h | inhibition, % at 10 µM
* = called active by the depositor; / = no result shown. Unless noted, no stated cut-off is given here; in the data, active means inhibition above about 30%; inactive means the rest.

SMILES	PLAP act	HePTP inh	E coli WT exp	PostGolgi yeast	Ecoli tolC	PostGolgi ctrl
O=c1c2ccccc2ncn1C1CCCCC1	1.1	14.6	5.0	-17.7	-6.5	17.6
Cc1ccc(S(=O)(=O)N/N=C/c2ccc(-c3ccc([N+](=O)[O-])cc3C)o2)cc1	/	-5.1	/	/	/	/
CC1(C)C(N(O)C(=O)Nc2ccc(Cl)cc2)N(c2ccc(Cl)cc2)C(=O)N1CC(=O)NN (stereo unspecified)	2*	/	7.0	-2.9	/	7.9
CC1CCCN(c2nc3c(c(=O)[nH]c(=O)n3C)n2Cc2ccccc2Cl)C1 (stereo unspecified)	1.6	3.5	4.0	2.2	23.3	34.0*
Cc1nc2ccccc2c2oc(C(=O)N3CCc4ccccc4C3)cc12	1.5	8.7	-6.0	-9.9	33.5	35.2*
Cc1cccc(N2C(=O)NC(=O)/C(=C/c3cc4c(cc3Br)OCO4)C2=O)c1	/	0.0	/	/	/	/
CCOC(=O)c1ccc(N=c2sc(C(=O)OC)cc(=O)n2Cc2ccco2)cc1	1.3	8.1	-26.0	1.2	13.0	56.8*
CCOc1ccc(NC(=O)CN(C)CC(=O)Nc2ccccc2C#N)cc1OCC	1.8	13.0	4.0	1.6	-0.7	-1.0
COc1ccccc1-c1cc(C(=O)N/N=C/c2sccc2C)c2ccccc2n1	1	/	-18.0	0.5	/	47.8*
Cc1cc(NC(=O)CSC2=NCCS2)no1	1	13.8	3.0	-5.4	-4.3	30.5*
CCCCc1nc(NCCN2CCOCC2)c(C#N)c2c1COC(C)(C)C2	1.6	4.3	6.0	15.1	16.1	101.8*
O=c1[nH]c(=S)[nH]c2c1C1(CCCC1)Cc1ccccc1-2	/	11.8	/	/	/	/
COc1ccc(/C=C2/NC(=S)NC2=O)c2ccccc12	/	3.3	/	/	/	/
O=S(=O)(NCC(c1cccnc1)N1CCN(c2ccc(F)cc2)CC1)c1ccc(F)cc1 (stereo unspecified)	1.2	-2.6	3.0	89.7*	0.3	73.1*
COc1ccccc1NC(=O)NCCN1C(=O)C2C3C=CC(C3)C2C1=O (stereo unspecified)	0.9	-9.6	-9.0	-7.0	-7.5	42.0*
COc1ccc(C(=O)NCCc2nnc(SCC(=O)Nc3ccccc3C(C)C)n2C)cc1	0.9	/	3.0	1.9	/	-1.1
CCN(CC)C(=O)C1CCN(Cc2ccc(Br)cc2)CC1	1.6	-0.9	2.0	60.9*	-18.6	6.2
O=C1NC(=O)/C(=C/c2c(F)cccc2Cl)S1	/	-6.8	/	/	/	/
COc1ccccc1C(=O)Nc1ccc2c(c1)Cc1ccccc1-2	/	9.4	/	/	/	/
COc1ccccc1C=C1C(=O)NC(=S)N(c2ccccc2F)C1=O	/	10.2	/	/	/	/
COC(=O)c1ccc(/C(O)=C(\C#N)c2nc3ccccc3s2)cc1	1.2	-12.2	-6.0	7.7	64.6*	-0.5
Cc1cccc(Cn2c(N3CCCCC3C)nc3c2c(=O)[nH]c(=O)n3C)c1 (stereo unspecified)	/	3.5	5.0	1.4	17.7	30.8*
O=C(NCCOCc1ccccc1)c1ccccc1I	/	-13.5	/	/	/	/
CCN(CC)S(=O)(=O)c1ccc2[nH]cc(C(=O)NCCC3=CCCCC3)c(=O)c2c1	1.3	0.5	-6.0	-2.9	97.7*	-1.6
COc1cccc2sc(NC(=O)c3ccc(C)cc3)nc12	/	0.7	/	/	/	/
SMILES	PLAP act	HePTP inh	E coli WT exp	PostGolgi yeast	Ecoli tolC	PostGolgi ctrl
COc1cccc(Cn2c(C3CC3)nc3ccc(NC(=O)c4ccco4)cc3c2=O)c1	1.4	8.7	-11.0	2.9	34.8	30.7*
O=C(c1ccc(COc2ccc(Cl)cc2)o1)N1CCN(Cc2ccc3c(c2)OCO3)CC1	1.4	14.2	-19.0	/	95.7*	52.3*
COc1ccc(-c2nn(-c3ccccc3)cc2/C=N/N2C(=O)CSC2=S)cc1	1.6	/	-3.0	86.4*	/	85.3*
Clc1cccc(/C=N/Nc2nc(Cl)nc3ccccc23)c1	1.7	/	-6.0	0.5	/	8.9
c1ccc(Cn2c(CSc3nc4ccccc4o3)nc3ccccc32)cc1	/	4.4	/	/	/	/
CC(C)COc1ccc(C(=O)Nc2ccccc2)cc1	/	3.6	/	/	/	/
CCC(=O)CC(c1ccccc1)C1C(=O)NC(=O)NC1=O (stereo unspecified)	/	-25.5	/	/	/	/
Cc1ccc(C2C(C#N)=C(N)Oc3cc4c(cc32)OCO4)cc1 (stereo unspecified)	1	5.9	-4.0	-4.5	18.9	14.4
CC(C)c1ccc(C2C3CSCC=C3C(C#N)=C(N)C2(C#N)C#N)cc1 (stereo unspecified)	1.5	/	7.0	74.5*	/	-1.8
C=CCN=C1CC(C)(C)CC(=O)/C1=C(/O)CCC	/	102.5*	/	/	/	/
c1ccc2c(c1)oc1c(NCCN3CCOCC3)ncnc12	1.1	-1.7	-4.0	-4.7	-9.1	7.7
